Laboratory results taken from ChEMBL document CHEMBL4699450, “Nonclassical Phenyl Bioisosteres as Effective Replacements in a Series of Novel Open-Source Antimalarials” (J Med Chem, 2020).
Values after ≈ are worked out from the molar mass of the structure shown. Active and inactive are the calls of the source. The calls are words filed in the database; no cut-off is given here.

What was measured:
[1] = tested on: Plasmodium falciparum; assay: Antiplasmodial activity against Plasmodium falciparum 3D7 by SYBR green-I fluorescence dye based fluorescence assay; assay type: functional, organism-based
How it was run: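 P. falciparum 3D7 grown in human red cells (1.25% or 5% suspension) in RPMI 1640 with 0.5% Albumax II, 12 mM bicarbonate, 0.2 mM hypoxanthine, pH 7.3, gentamicin, 37 °C, 1% O2/3% CO2. Ten-point dose-response, 1-in-3 dilutions; SYBR Green I DNA fluorescence (ex 485/em 528 nm); mefloquine control; percent inhibition vs high/no-inhibition controls; four-parameter fit; IC50 from ≥3 independent experiments.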

[2] = target: Voltage-gated inwardly rectifying potassium channel KCNH2 (Homo sapiens, UniProt Q12809); assay: Inhibition of human ERG
Voltage-gated inwardly rectifying potassium channel KCNH2, sequence (Q12809 whole entry): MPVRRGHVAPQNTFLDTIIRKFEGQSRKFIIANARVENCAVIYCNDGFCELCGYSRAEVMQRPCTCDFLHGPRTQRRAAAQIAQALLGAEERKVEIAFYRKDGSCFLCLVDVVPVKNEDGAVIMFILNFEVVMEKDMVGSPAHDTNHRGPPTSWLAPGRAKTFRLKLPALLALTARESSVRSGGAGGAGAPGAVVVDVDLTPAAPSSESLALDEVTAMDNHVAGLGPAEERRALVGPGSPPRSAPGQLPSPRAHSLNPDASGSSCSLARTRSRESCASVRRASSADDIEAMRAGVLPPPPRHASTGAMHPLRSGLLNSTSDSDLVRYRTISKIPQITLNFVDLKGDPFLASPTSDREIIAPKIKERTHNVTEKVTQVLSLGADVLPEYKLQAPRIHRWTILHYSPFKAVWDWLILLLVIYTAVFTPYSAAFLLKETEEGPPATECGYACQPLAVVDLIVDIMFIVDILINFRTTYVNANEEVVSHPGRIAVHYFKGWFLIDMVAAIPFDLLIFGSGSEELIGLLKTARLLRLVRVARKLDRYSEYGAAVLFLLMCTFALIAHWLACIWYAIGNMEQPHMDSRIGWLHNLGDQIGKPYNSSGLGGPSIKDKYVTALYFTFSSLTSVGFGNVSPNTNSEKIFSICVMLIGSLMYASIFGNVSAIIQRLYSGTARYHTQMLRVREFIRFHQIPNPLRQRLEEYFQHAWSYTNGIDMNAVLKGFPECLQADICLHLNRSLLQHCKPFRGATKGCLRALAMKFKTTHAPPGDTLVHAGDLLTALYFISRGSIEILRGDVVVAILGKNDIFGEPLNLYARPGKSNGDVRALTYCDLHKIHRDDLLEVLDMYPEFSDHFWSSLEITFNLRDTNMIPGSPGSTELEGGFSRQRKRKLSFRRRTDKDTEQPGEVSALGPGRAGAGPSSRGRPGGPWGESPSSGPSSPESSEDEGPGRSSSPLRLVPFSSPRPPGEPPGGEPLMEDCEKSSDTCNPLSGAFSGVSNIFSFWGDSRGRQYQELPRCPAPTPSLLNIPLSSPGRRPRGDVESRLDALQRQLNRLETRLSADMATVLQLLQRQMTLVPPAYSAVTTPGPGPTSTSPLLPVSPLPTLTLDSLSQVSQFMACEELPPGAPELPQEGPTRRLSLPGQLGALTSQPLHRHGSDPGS

[3] = Distribution coefficient, logD of compound at pH 7.4 by HPLC analysis; assay type: physicochemical; conditions: octanol/water
How it was run: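 LogD at pH 7.4 estimated by gradient HPLC, correlating retention (mean of 2 injections) against standards of known partition coefficient.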

[4] = Kinetic solubility in pH 6.5 phosphate buffer after 30 mins by nephelometry; assay type: physicochemical; conditions: read-out: Kinetic_solubility
How it was run: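 DMSO stock spiked into pH 6.5 phosphate buffer at 7 concentrations, final DMSO 1%; after 30 min precipitation read by nephelometry to give a solubility range.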

[5] = Half life in human liver microsomes at 1 uM in presence of NADPH-regenerating system; assay type: ADME, Microsome
[6] = Half life in mouse liver microsomes at 1 uM in presence of NADPH-regenerating system; assay type: ADME, Microsome

| SMILES | Activity [1] | further results |
| --- | --- | --- |
| FC(F)Oc1ccc(-c2nnc3cncc(OCCC4COC4)n23)cc1 | inactive | – |
| c1ccc(CCOc2cncc3nnc(C4CCOC4)n23)cc1 (stereo unspecified) | inactive | – |
| FC(F)Oc1ccc(-c2nnc3cncc(OCCN4CCCCC4)n23)cc1 | inactive | – |
| FC(F)Oc1ccc(-c2nnc3cncc(OCCN4CCCC4)n23)cc1 | inactive | – |
| FC(F)Oc1ccc(-c2nnc3cncc(Oc4ccccc4)n23)cc1 | inactive | – |
| FC(F)Oc1ccc(-c2nnc3cncc(OCCC45C6C7C8C6C4C8C75)n23)cc1 (stereo unspecified) | Active | IC50 [2]: 4.26 µM; logD [3]: 4.3; solubility kinetic at 0.5 h [4]: < 1.6 µg/mL; half-life at 1 µM [5]: 9 min; half-life at 1 µM [6]: 3 min |
| FC(F)Oc1ccc(-c2nnc3cncc(OCCc4ccccc4)n23)cc1 | – | IC50 [2]: 7.41 µM; logD [3]: 3.7; solubility kinetic at 0.5 h [4]: 6.3 µg/mL (≈ 16.5 µM); half-life at 1 µM [5]: 26 min; half-life at 1 µM [6]: 7 min |
| FC(F)Oc1ccc(-c2nnc3cncc(OCC45CC(C(F)F)(C4)C5)n23)cc1 | Active | logD [3]: 3.6; solubility kinetic at 0.5 h [4]: 6.3 µg/mL (≈ 15.4 µM); half-life at 1 µM [5]: 190 min; half-life at 1 µM [6]: 66 min |
| c1ccc(CCOc2cncc3nnc(C4CCNCC4)n23)cc1 | inactive | – |
| FC(F)Oc1ccc(-c2nnc3cncc(OCCN4CC5(COC5)C4)n23)cc1 | inactive | – |
| FC(F)Oc1ccc(-c2nnc3cncc(OCCN4CCNCC4)n23)cc1 | inactive | – |
| CC(C)(C)OC(=O)N1CCC(c2nnc3cncc(OCCc4ccccc4)n23)C1 (stereo unspecified) | inactive | – |
| CC(C)(C)OC(=O)N1CCN(CCOc2cncc3nnc(-c4ccc(OC(F)F)cc4)n23)CC1 | inactive | – |
| FC(F)Oc1ccc(-c2nnc3cncc(OC[C@H]4C[C@@H]5C[C@@H]4[C@H]4O[C@@H]54)n23)cc1 | inactive | – |
| CC(C)(C)OC(=O)N1CCC(c2nnc3cncc(OCCc4ccccc4)n23)CC1 | inactive | – |
| c1ccc(CCOc2cncc3nnc(C4CCNC4)n23)cc1 (stereo unspecified) | inactive | – |
| FC(F)Oc1ccc(-c2nnc3cncc(OC[C@H]4C[C@@H]5C[C@@H]4[C@@H]4O[C@H]54)n23)cc1 | inactive | – |
| c1ccc(CCOc2cncc3nnc(C4CCOCC4)n23)cc1 | inactive | – |
